# FXIa mix inh: inhibitors of human coagulation factor XIa, pooled mixtures; purified FXIa, fluorogenic substrate; actives 0.19% (n = 62,000); inhibition, % at 5 µM;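 note: each value is inhibition by a whole ten-compound pool holding the compound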
# FXIIa mix inh: blocks human factor XIIa in pooled compound mixtures; inhibition, % at 5 µM; purified FXIIa, fluorogenic substrate; actives 0.2% (n = 62,000); AID 684; P00748
# C1s block: blocks human complement C1s protease activity; P09871; purified C1s, fluorogenic AMC substrate, pooled mixtures; mean inhibition % of two 10-compound mixtures (stronger effect = higher value), % at 5 µM (by protocol); actives 0.16% (n = 62,000); AID 538;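 active = inhibition above 20% in each of the two 10-compound mixture wells holding the compound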
# Target sequence (P09871 16-437 limits assumed): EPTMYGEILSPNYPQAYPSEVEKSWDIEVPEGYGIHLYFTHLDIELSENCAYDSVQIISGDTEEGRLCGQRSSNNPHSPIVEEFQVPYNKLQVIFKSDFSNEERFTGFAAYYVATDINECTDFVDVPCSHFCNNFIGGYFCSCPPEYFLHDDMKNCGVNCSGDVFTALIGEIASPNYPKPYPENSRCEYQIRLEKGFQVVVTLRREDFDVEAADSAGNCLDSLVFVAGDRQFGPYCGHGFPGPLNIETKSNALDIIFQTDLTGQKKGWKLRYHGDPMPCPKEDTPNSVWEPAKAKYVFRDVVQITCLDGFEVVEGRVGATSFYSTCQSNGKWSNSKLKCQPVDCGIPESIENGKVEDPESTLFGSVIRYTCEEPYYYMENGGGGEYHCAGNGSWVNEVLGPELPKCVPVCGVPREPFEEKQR
# Target sequence (P09871 438-688 limits assumed): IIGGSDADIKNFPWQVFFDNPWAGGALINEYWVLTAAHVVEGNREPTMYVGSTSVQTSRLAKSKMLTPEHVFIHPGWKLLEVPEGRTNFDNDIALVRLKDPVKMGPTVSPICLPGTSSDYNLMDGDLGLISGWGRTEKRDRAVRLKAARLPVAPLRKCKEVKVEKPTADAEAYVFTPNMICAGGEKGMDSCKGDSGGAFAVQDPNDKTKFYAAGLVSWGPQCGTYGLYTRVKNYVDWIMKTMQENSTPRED
# CatG inh: blocks human cathepsin G enzyme activity; P08311; purified enzyme, AMC-tetrapeptide fluorescence, pooled mixtures; inhibition, % at 5 µM (by protocol); actives 0.2% (n = 62,000); AID 581;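 active = inhibition above 20% in each of the two mixture wells holding the compound; inactive = inhibition of 20% or less in either well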
# Ec RNAP inh: blocks E. coli RNA polymerase transcription. P0A8V2. fluorescence transcription assay. inhibition, %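 (tested at 10 µM)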. actives 0.2% (n = 62,000). AID 559; in the data active = inhibition above about 20%
# AP complement: alternative pathway complement inhibition, orthogonal assay | inhibition, % at 5 µM | AID 1235 | actives 0.08% (n = 62,000) | Human serum alternative complement pathway, LPS-coated ELISA, C3 deposition; tested in compound mixtures;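 active = inhibition above 30% in each of the two pooled mixtures holding the compound, so the lower value exceeds 30%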
#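 Assay system: human serum alternative complement pathway, C3 deposition on LPS-coated wells; Dosing: 5 µM per compound in ten-compound mixtures; Detection: Anti-C3 ELISA, OD 450 nm; Buffer or medium: Mg2+-EGTA GVB++ buffer containing human serum at 1:15 dilution; Timing: 1 h at 37 °C; Replication: two different pools per compound.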
# Numbers stand for hits; n = inactive. Compounds with a hit are over-represented: about 0.83% of the library has one in this group of screens. Cut-off read from the data, not from the text of the source, unless noted: active = inhibition above about 20% (passing the limit was not always enough); inactive = the rest.
SMILES,FXIa mix inh,FXIIa mix inh,C1s block,CatG inh,Ec RNAP inh,AP complement
CCCCn1c(O)c(C(C)=NCCCN(C)C)c(=O)[nH]c1=O,n,n,n,n,n,n
O=C(NC1(C(F)(F)F)Oc2ccc(Cl)cc2O1)N1CCC2(CC1)OCCO2 (configuration not stated),n,n,n,n,22,n
O=C(Cc1ccccc1)N1CCN(Cc2c[nH]c3ccccc23)CC1,n,n,n,n,n,42
CN1C(=O)C(Cc2c[nH]c3ccccc23)C(=O)N(C)C1=O,n,n,n,n,n,n
CCCCn1c(O)c(C(CC)=NCCCN(C)C)c(=O)[nH]c1=O,n,n,n,n,21,n
CCOC(=O)C1CCN(C(C)C(=O)c2c(C)[nH]c3cc(C)ccc23)CC1 (configuration not stated),n,n,n,n,n,n
CCC(=NCCCN(CC)CC)c1c(O)n(-c2ccccc2)c(=O)[nH]c1=O,n,n,n,n,n,36
CC1CN=C(Nc2cccc3ccccc23)S1 (configuration not stated),n,n,35,n,n,n
CC1CN=C(NCc2ccncc2)S1 (configuration not stated),n,n,n,n,n,n
CN1C(=O)CN=C(c2ccc(Cl)cc2)c2cc(Cl)ccc21,n,n,n,n,n,n

# From PubChem BioAssay
